Experiments:
[1] = Cytotoxicity assay; assay type: cell-based; conditions: African green monkey, Vero cells
How it was run: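 Vero cells grown in DMEM with 10% FBS and penicillin/streptomycin, plated at 1 × 10^5 cells/well and grown 24 h. Exposed 48 h to various concentrations of test compound, final DMSO under 0.05% (v/v). MTT solution (2 mg/mL) added for 4 h, supernatant removed, formazan dissolved in DMSO, absorbance read at 550 nm. Viability expressed relative to control wells; CC50 by regression analysis.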

[2] = test system: porcine epidemic diarrhea virus (PEDV); assay: Cytopathic effect; assay type: cell-based
How it was run: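 Vero cells (DMEM, 10% FBS, penicillin/streptomycin) seeded at 1 × 10^5 cells/well and PBS-washed a day later. Near-confluent monolayers were inoculated with PEDV at 0.01 MOI for 2 h, then given DMEM with various concentrations of test compound. After 72 h at 37 °C, 5% CO2, MTT solution (2 mg/mL) was added for 4 h. EC50 came from regression analysis; SI = CC50/EC50.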

- EC50 ([2]; Porcine epidemic diarrhea virus, Vero, 72 h): 5.58 ± 0.53 µM
Compound: O=c1cnn([C@@H]2O[C@H](CO)[C@@H](O)[C@H]2O)c(=O)[nH]1 [Compound 6-Azauridine, 6-Azauridine]
- CC50 at 48 h [1]: 44.5 ± 6.11 µM
- SI ([2]; selective index, SI = CC50/EC50): 7.98 ± 0.37

— paper PMC7111685 (Phytochemistry, 2015)
